AI-2 QS mod – modulators of Vibrio harveyi AI-2 quorum sensing system; Vibrio harveyi JMH597 AI-2 luminescence/OD600 ratio, 9 h; active compounds read low; strain lacks LuxN and CqsS sensors; 0 = neutral-control median; activity change, % at 7.5 µM; 300,000 tested, 0.4% active; AID 2094; in the data active = activity change below about -75%, passing the limit was not always enough;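 also: luminescence divided by OD600 gain over 9 h not by final OD600 alone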
PHOSPHO1 block – PHOSPHO1 (human) inhibition; recombinant PHOSPHO1, absorbance phosphatase assay; 290,000 tested, 1.1% active; Q8TCT1; inhibition, % at 13.3 µM; in the data active = inhibition above about 60%
ALR H2O2 inh – human ALR oxidase inhibition via reduced H2O2; P55789; purified ALR, DTT oxidation, H2O2 HRP-luminol luminescence; inhibition, % (no concentration beside the values); 290,000 tested, 3.8% active; AID 485317;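 active = mean replicate inhibition above about 79%, with every replicate also reaching it, limit read from the data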
Target sequence (P55789 whole entry, looked up): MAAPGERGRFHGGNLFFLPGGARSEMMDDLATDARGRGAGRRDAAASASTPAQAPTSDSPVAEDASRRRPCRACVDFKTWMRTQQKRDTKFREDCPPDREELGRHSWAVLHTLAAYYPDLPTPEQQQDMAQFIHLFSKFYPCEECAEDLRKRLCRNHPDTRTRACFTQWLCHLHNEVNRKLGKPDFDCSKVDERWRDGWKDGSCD
HCV core dimer – HCV core protein dimerization inhibition. TR-FRET GST/Flag-core106 dimerization, 1536-well. AID 1899. 300,000 tested, 0.33% active. inhibition, % at 5 µM;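 active = inhibition above the mean of all tested compounds plus 3 SD, set per screening campaign, cut at about 45% in these data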
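Assay system – GST-tagged and Flag-tagged HCV core protein residues 1-106 · Quantity – core106 proteins, GST 13.5 nM and Flag 17 nM · Benchmarks – unlabelled core106 and no-GST-core106 wells · Read-out basis – percent inhibition of core106 dimerization signal · Detection – time-resolved FRET, ex 340 nm, em 617 and 671 nm · Schedule – 4 h at 22.5 °C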
HSF1 inh – HSF1 inhibition; AID 2098; activity change, negative = inhibition, % at 7.5 µM (by protocol); 300,000 tested, 0.77% active; NIH3T3-HGL HSE-luciferase, MG132-induced, luminescence 8 h; active compounds read low;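 active = more than half of replicate wells show activity change below -50%, luminescence cut by over half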;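 also: luciferase reports HSF-1 transcriptional activity via heat shock element; 0% = median of DMSO wells and -100% = zero luminescence signal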
HSF-1 act – increases HSF-1 driven luciferase reporter signal | NIH3T3-HGL HSF-1 luciferase reporter, MG132, 8 h; 100% = twice DMSO control signal | activation, % at 9 µM | 300,000 tested, 1.7% active;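 active = mean replicate activation of at least 50% with a set share of replicates each reaching 50%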;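 also: 0% = median of the neutral control wells and 100% = twice that signal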
* hit, by the source's call; ? = inconclusive; · = no result shown. In the library only some 6.8% were active in any assay of this set; here they are far more common.

SMILES	AI-2 QS mod	PHOSPHO1 block	ALR H2O2 inh	HCV core dimer	HSF1 inh	HSF-1 act
O=C(CSc1nc(O)cc(=O)[nH]1)Nc1ccc2c(c1)CCC2	-3	56	99*	1	2	10
O=C(Nc1ccncc1)c1ccccc1-c1ccccc1	2	39	-6	10	8	7
O=C(CN1CC(=O)Oc2ccccc21)OCC(=O)c1ccccc1	52	10	25	-12	38	?
COc1ccccc1N(C(=O)c1snc(C(N)=O)c1N)C(C(=O)NC1CCCC1)c1ccc(N(C)C)cc1 (configuration not stated)	29	27	·	9	-4	11
Cc1cc(C)nc(N2CCCC(C(=O)Nc3ccc4nc(C)c(C)nc4c3)C2)n1 (configuration not stated)	11	5	54	0	25	57*
Cc1cnc(C(=O)OCc2cc(=O)n3c(C)cccc3n2)cn1	·	·	4	·	·	·
O=C(c1ccc(Cn2cc(Br)cn2)cc1)N1CCN(c2ccccc2)CC1	23	-28	0	12	5	12
Nn1c(SCC(=O)Nc2ccc3c(c2)OCCO3)nnc1C(F)(F)F	38	91*	-7	1	8	-12
Cn1cnc(NCc2ccccc2)c1[N+](=O)[O-]	-4	8	-8	2	-10	6
COCCCNC(=S)N/N=C/c1ccc(O)cc1	15	-23	99*	-5	6	-8
NC(=O)CCC(C(=O)O)N1C(=O)c2ccc(O)cc2C1=O (configuration not stated)	23	32	-8	1	-54*	-63
COc1cccc(-c2cc(N)nn2C(=O)Nc2ccc(Cl)cc2)c1	17	10	100*	-2	18	30
CCC(=O)Nc1cccc(C2=NN(c3ccccc3)C(c3ccc(OC)cc3)C2)c1 (configuration not stated)	17	44	-4	3	1	31
Clc1ccc(C2=CSC3=NCCN23)cc1Cl	22	28	97*	-10	5	22
Cc1cc(C)c2nc(N3C(=O)C(O)=C(C(=O)c4ccco4)C3c3cccc(O)c3)sc2c1 (configuration not stated)	·	·	99*	·	·	·
CC1Cc2cc(S(=O)(=O)N3CCC(C(=O)N4CCN(c5ccccc5F)CC4)CC3)ccc2N1C(=O)C1CC1 (configuration not stated)	20	32	-2	18	-3	16
COc1ccc(C(OCC(O)CNCCc2ccccc2)c2ccc(OC)cc2)cc1 (configuration not stated)	20	·	-9	·	7	6
COc1ccc(CCNC(=O)COC(=O)CCC(=O)c2ccc(F)cc2)cc1	22	24	85*	-5	-10	-1
c1csc(-c2ccc3ccccc3n2)c1	13	54	-23	10	22	31
Fc1ccc(C2=Nn3c(Cc4ccccc4F)nnc3SC2)cc1	35	62*	-4	-8	7	1
COc1ccc(CNC(=O)Nc2ccc(OC)cc2)cc1	-5	12	0	-3	2	-16
O=C(Nc1cccc(C(=O)O)c1)/C(=C\c1ccc2c(c1)OCO2)NC(=O)c1ccccc1Cl	52	30	·	-13	-16	-13
CCOC(=O)CSc1nnc(-c2ccc(S(=O)(=O)N3CCOCC3)cc2)n1-c1ccccc1	34	0	·	-1	1	-4
C[C@@H]1O[C@@H](Oc2c(-c3cc(O)c(O)c(O)c3)oc3cc(O)cc(O)c3c2=O)[C@H](O)[C@H](O)[C@H]1O	10	13	99*	-32	1	4
O=C(CSC1=NS(=O)(=O)c2cc(F)ccc2N1)Nc1cccc(F)c1	4	·	97*	-3	-7	-5
COc1cc(N(Cc2ccccc2)Cc2ccccc2)c2ncn(C(C)C)c2c1	·	·	10	·	·	·
COc1cccc(NC(=O)CSC2=C(C#N)C(c3ccco3)C3=C(CCCC3=O)N2)c1 (configuration not stated)	7	-3	59	7	13	44
CCOC(=O)c1sc(NC(=O)Nc2ccccc2)cc1C	16	-13	·	1	28	82*

Bioassay records from PubChem.
